Source: ChEMBL document CHEMBL1127677, “The novel Ins(1,4,5)P3 analogue 3-amino-3-deoxy-Ins(1,4,5)P3: a pH-dependent Ins(1,4,5)P3 receptor partial agonist in SH-SY5Y neuroblastoma cells” (J Med Chem, 1994)

Columns and labels:
[1] = biological target: T1, Type 1 InsP3 receptor isoform S2 (Sus scrofa, UniProt P79248); assay: Binding affinity against IP3 receptor in pig cerebellar membranes at a pH of 7.6 using [3H]Ins(1,4,5)P3 as the radioligand.; assay type: cell membranes, Cerebellum, Membrane
Summary of the method: (§1)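 [3H]Ins(1,4,5)P3 displacement using pig cerebellar P2 membranes, assayed at pH 7.6. Buffer: 25 mM Tris/maleate, 5 mM NaHCO3, 1 mM EDTA, 0.25 mM DTT. Increasing ligand concentrations were incubated with 1.5 nM radioligand and about 50 μg membrane protein for 30 min at 4 °C. Bound ligand was separated by centrifugation. Nonspecific binding was taken with 10 μM Ins(1,4,5)P3. IC50 from curve fitting, mean ± sem, n = 3.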

[2] = Calcium mobilization in saponin permeabilised SH-SY5Y neuroblastoma cells at a pH of 7.6; assay type: functional, cell-based; conditions: Homo sapiens
Summary of the method: (§2)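 SH-SY5Y cells were preloaded with 45Ca2+ and permeabilized with saponin. Release from Ins(1,4,5)P3-sensitive stores was measured in cytosolic-like buffer at pH 6.8, 7.2 or 7.6, at 20–22 °C. Release was normalized to 100% using 30 μM Ins(1,4,5)P3 as an internal standard in each experiment. EC50 from curve fitting, mean ± sem, n = 4.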

[3] = biological target: T1, Type 1 InsP3 receptor isoform S2; assay: Binding affinity against IP3 receptor in pig cerebellar membranes at a pH of 6.8 using [3H]Ins(1,4,5)P3 as the radioligand.; assay type: cell membranes, Cerebellum, Membrane
Summary of the method: as §1, with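 “pH 6.8.” for “pH 7.6.”, “about 70” for “about 50”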

[4] = Calcium mobilization in saponin permeabilised SH-SY5Y neuroblastoma cells at a pH of 7.2; assay type: functional, cell-based; conditions: Homo sapiens; summary of the method: as §2
[5] = Calcium mobilization in saponin permeabilised SH-SY5Y neuroblastoma cells at a pH of 6.8; assay type: functional, cell-based; conditions: Homo sapiens; summary of the method: as §2

T1 sequence (P79248 whole entry, canonical isoform): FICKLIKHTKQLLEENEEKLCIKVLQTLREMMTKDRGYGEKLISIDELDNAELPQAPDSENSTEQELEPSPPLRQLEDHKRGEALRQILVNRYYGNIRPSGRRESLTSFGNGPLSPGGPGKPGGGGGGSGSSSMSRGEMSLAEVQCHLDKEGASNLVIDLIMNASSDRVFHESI

SMILES | IC50 [1] | EC50 [2] | IC50 [3] | EC50 [4] | EC50 [5]
OC1C(O)C(OP(O)(O)=S)C(OP(O)(O)=S)C(O)C1OP(O)(O)=S (stereo unspecified) | 61 nM | 107 nM | 78 nM | 52 nM | 255 nM
NC1C(O)C(OP(=O)(O)O)C(O)C(OP(=O)(O)O)C1OP(=O)(O)O (stereo unspecified) | 5650 nM | 1490 nM | 9110 nM | 1070 nM | 3680 nM
OC1C(OP(O)(O)=S)C(O)C(OP(O)(O)=S)C(OP(O)(O)=S)C1OP(O)(O)=S (stereo unspecified) |  |  |  |  | 5320 nM
